D1 allo mod – allosterically modulates the human D1 dopamine receptor; P21728; HEK293 D1, CRE-luciferase, dopamine EC30 potentiation; actives deviate in either direction; B-score at 10 µM; 5.9% of 58,000 active;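 active = luminescence count or its row- and column-corrected plate score outside the 99.7% band of the plate's sample wells, on either side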
Target sequence (P21728 whole entry, looked up): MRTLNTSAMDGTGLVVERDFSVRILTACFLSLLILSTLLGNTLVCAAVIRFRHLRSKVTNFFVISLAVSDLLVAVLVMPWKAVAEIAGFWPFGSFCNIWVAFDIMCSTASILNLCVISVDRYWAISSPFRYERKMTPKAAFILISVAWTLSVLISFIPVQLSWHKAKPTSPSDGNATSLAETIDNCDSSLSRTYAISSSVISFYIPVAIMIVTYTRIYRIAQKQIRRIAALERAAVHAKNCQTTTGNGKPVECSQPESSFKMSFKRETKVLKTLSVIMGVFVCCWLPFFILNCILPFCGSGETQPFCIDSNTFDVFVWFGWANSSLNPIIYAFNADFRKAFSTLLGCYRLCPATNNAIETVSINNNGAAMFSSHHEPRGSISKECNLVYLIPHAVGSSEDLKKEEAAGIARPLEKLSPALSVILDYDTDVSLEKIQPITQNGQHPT
mHtt clearance – compounds clearing mutant huntingtin protein. 0.42% of 47,000 active. HeLa Exon1htt(103Q)mCFP, aggregate imaging; zero = plate's median compound well. inhibition, % at 1.5 µM;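 active = inhibition of aggregate fluorescence above about 70%, also judged a hit by eye on the cell image, limit read from the data, passing the limit was not always enough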;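 also: cells exposed to compound for three days before fixation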
SF-1 act – activators of human nuclear receptor SF-1; Q13285; CHO-K1 Gal4-SF-1 LBD luciferase reporter; % increase over DMSO SF-1-specific signal; activation, % at 10 µM; 1.9% of 65,000 active; AID 522;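 active = activation above the mean activation of all tested compounds plus 3 SD, cut at about 50% in these data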
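Compound – one dose, 10 µM compound, 1% DMSO · Test system – transient Gal4-SF-1 LBD reporter, CHO-K1 · Input – 4,000 cells in each well · Read-out basis – percent activation relative to DMSO median and mock-transfected background · Replicates – single measurement per compound · Technique – steady-glow luciferase luminescence, read after 15 min reagent incubation · Timing – 20 h compound treatment, 37 °C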
M1 antag – blocks the rat M1 muscarinic receptor response to acetylcholine; CHO-M1 cells, Fluo-4 calcium, ACh EC80 antagonist mode; stronger effect = lower value; B-score at 10 µM; 3.4% of 64,000 active; AID 628;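 active = calcium fluorescence response, raw or row-and-column corrected B-score, differing from the plate sample mean either way at a set confidence level, mostly lower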
M1 ag – activates the M1 muscarinic receptor; CHO-M1 cells, Fluo-4 calcium fluorescence, agonist mode; stronger effect = higher value; 3% of 64,000 active; B-score at 10 µM;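 active = fluorescence rise, raw or as B-score row- and column-corrected plate score, outside the 99.7% band of its plate's samples, either direction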
RORA act – activators of human nuclear receptor RORA | CHO-K1 Gal4-RORA LBD luciferase reporter, luminescence; percent increase over mock-subtracted basal signal | activation, % at 10 µM | P35398 | 1.5% of 65,000 active;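 active = activation above the mean of all tested compounds plus 3 SD, cut at about 49% in these data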;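 also: 0% = DMSO-treated RORA cells and 100% = added signal equal to DMSO minus mock-transfected cells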
Starred values were filed as active, the others as inactive; nt = no result given. A selection: hits, their analogues and other compounds. The true share with any hit is near 11%.

SMILES | D1 allo mod | mHtt clearance | SF-1 act | M1 antag | M1 ag | RORA act
CCOC(=O)c1c(N)sc(C(=O)N2CCCCC2)c1C | nt | -22 | nt | nt | nt | nt
Cc1nc(N2CCN(c3ccccc3)CC2)c2c3c(sc2n1)CCC3 | -1.2 | nt | -16 | 0.48 | -0.52 | -12
CC(=O)Nc1ccc(Nc2ncnc3c2cnn3-c2cccc(C)c2)cc1 | -1 | 3 | 24 | 0.071 | -0.64 | 66*
O=C(Oc1cccc(NC(=O)c2ccco2)c1)c1ccc(Br)c(S(=O)(=O)N2CCCCC2)c1 | nt | -3 | nt | nt | nt | nt
Cc1nnc2n(Cc3ccccc3)c(=O)c3c4c(sc3n12)CCCC4 | 6.3* | nt | -26 | -0.68 | 0.035 | -30
CCOC(=O)CSc1cc(=O)n(C)c2cc(Cl)ccc12 | -0.12 | nt | -10 | 0.024 | -1.3 | 0
O=C(Nc1sc2c(c1C(=O)NC1CC1)CCCCCC2)c1ccco1 | 1.8 | 26 | -8 | 0.11 | 0.13 | -13
CCc1nnc(NC(=O)CSc2nnc(-c3ccoc3C)n2CC(C)C)s1 | 2 | nt | 2 | -0.011 | -0.56 | -10
Cc1cccc(NC(=O)Nc2ccc(C#N)cc2)n1 | -5.2* | nt | -71 | -0.096 | 0.52 | -60
COc1ccc(C(=O)/C=C/Nc2cccc(C)n2)cc1OC | nt | -14 | 88* | -0.57 | 1.9 | 13
CN(C)C(=O)c1ccc(COc2ccccc2Br)o1 | -0.034 | -45 | 49 | -0.0022 | -0.71 | 41
CCOc1ccc(S(=O)(=O)NCc2ccncc2)cc1 | nt | 13 | nt | nt | nt | nt
Oc1ccc(Br)cc1/C=N/n1cnc2ccccc21 | -0.089 | nt | 4 | -0.029 | 0.0055 | -7
Clc1ccc(-n2nnnc2Sc2ncnc3sccc23)cc1 | -2.9* | -46 | -8 | -0.82 | -0.67 | -29
CCC(C)c1ccc(O)c(N)c1 (configuration not stated) | -1.3 | -20 | -14 | -0.061 | -0.44 | 1
CCSc1nnc(Nc2ccccc2)s1 | 2 | nt | 54* | 0.27 | -0.16 | 17
COc1ccc(OC)c(NC(=O)C2CC(C)=C(C)CC2C(=O)O)c1 (configuration not stated) | -0.93 | 12 | 12 | 0.066 | 0.58 | 11
CCCCc1ccc(-c2nc(-c3ccncc3)no2)cc1 | 0.29 | nt | 48 | -0.28 | -2 | 59*
COc1ccccc1-n1c(=O)[nH]c2c(C(N)=O)nc(-c3cccnc3)nc21 | 18* | nt | 0 | 0.04 | -0.0012 | -20
COc1ccc(N2CCN(CCNC(=O)c3ccc(NC(=O)C4CCCO4)cc3)CC2)cc1 (configuration not stated) | -0.12 | nt | 10 | -0.013 | -2.8* | 6
CC1CCc2nc(NC(=O)Cc3cccs3)sc2C1 (configuration not stated) | -0.29 | 16 | 63* | 0.16 | -0.0047 | 35
CCCCNC(=O)Cc1coc2ccc3ccccc3c12 | nt | -11 | nt | nt | nt | nt
Cc1sc2ncnc(Sc3nnnn3-c3ccccc3)c2c1C | -4.8* | -19 | -29 | -0.098 | -0.98 | -34
COC(=O)c1nc(-c2ccccc2)oc1N(C)C | 2.6 | nt | -9 | 1.5 | -1.6 | 8
O=C(c1ccco1)N1CCN(c2ncnc3scc(-c4cccs4)c23)CC1 | 0.97 | 42 | 7 | -0.41 | 1.9* | 3
SMILES | D1 allo mod | mHtt clearance | SF-1 act | M1 antag | M1 ag | RORA act
Cc1ccccc1-c1nnc(-c2ccc(Br)cc2)o1 | -1 | 3 | 77* | 0.95 | 0.75 | 32
CN1C(=O)N(c2ccccc2)C(Nc2nncs2)C1(C)C (configuration not stated) | nt | 65 | -5 | 0.48 | -0.13 | -6
c1csc(-c2csc(-c3cccs3)n2)c1 | 0.79 | nt | 63* | 0.26 | -0.00053 | 30
COc1ccc2nc(NC(=O)C3CCN(S(=O)(=O)c4cnc[nH]4)CC3)sc2c1 | -4.9* | nt | 3 | -0.93 | 0.7 | -24
Cc1ccc(S(=O)(=O)Nc2ccc3c(c2)nc(CN2CCCC2)n3C)cc1 | nt | -8 | nt | nt | nt | nt
CCOc1ccc(CCNC(=O)C2CCCN(C(=O)N(C)C)C2)cc1OCC (configuration not stated) | -7.9* | -48 | -1 | 0.45 | -0.017 | 0
CCCCNC(=O)c1cc2c(=O)n3cccc(C)c3nc2n1C | 1.1 | nt | -11 | 0.65 | 0.063 | -10
CC1(C)CC(=O)c2sc(NC(=O)c3ccco3)nc2C1 | -1 | 15 | 47 | 0.5 | 0.23 | 37
O=c1c2ccccc2nc(-c2ccccc2)n1CCN1CCOCC1 | nt | nt | 10 | -0.16 | 0.071 | -12
CCC(C)[C@H](N)c1nnc(SCc2cccc(F)c2)o1 (some centres not stated) | 1.4 | 25 | -6 | -0.054 | -1.4 | 12
CCOC(=O)N1CCN(S(=O)(=O)c2cc(OCC(N)=O)c(C)cc2Cl)CC1 | -0.2 | nt | 13 | 0 | 0 | -5
CCCCN(C(=O)Cc1cccs1)c1nnc(-c2cccnc2)s1 | nt | -45 | nt | nt | nt | nt
CCOC(=O)c1ccc(NC(=O)CC2COc3ccccc3O2)cc1 (configuration not stated) | -0.91 | -20 | 6 | 0.029 | 0 | -2
CC(C)(C)c1cc(NC(=O)C2CCCO2)no1 (configuration not stated) | 0.31 | 0 | 70* | -0.39 | -1.6 | 8
COc1ccc(CCNC(=O)c2[nH]c(C)c(C(C)=O)c2C)cc1OC | 0.1 | 18 | -8 | -0.11 | 0.026 | -14
O=C(Nc1nc2c(s1)CCCC2)c1ccc(Br)s1 | -4.4* | nt | 25 | -1.1 | 0.12 | 9
Cc1ccc(S(=O)(=O)Cc2ccc(C(=O)NCCCN3CCCC3=O)o2)cc1 | -3.3* | -52 | -3 | -0.21 | -0.11 | 14
CCOc1ccc(NC(=O)c2ccco2)cc1 | -4.8* | -54 | -17 | 0.14 | 0.0085 | 8
O=C(Nc1ccc2c(c1)CCC2)C1CCCN(c2ncccn2)C1 (configuration not stated) | 0.11 | -1 | 69* | 0.21 | 1.2 | 31
COCCNC(=O)C(c1ccc(C)o1)N(Cc1ccc(OC)cc1)C(=O)Cn1nnc2ccccc21 (configuration not stated) | 0.73 | nt | 8 | 0.35 | 0.64 | 2
COc1ccc(N2CC(C(=O)O)CC2=O)cc1 (configuration not stated) | nt | 1 | nt | nt | nt | nt
CCc1nc(Nc2ccc(N3CCN(C(C)=O)CC3)cc2)c2oc3ccccc3c2n1 | -2.3 | -56 | 53* | -1.1 | 1.2 | 12
COc1ccc(Cl)cc1N1C(=O)C2CCCN2C1c1sccc1C (configuration not stated) | -2.4* | nt | 9 | 0.53 | 0.43 | -4
CC(=O)OC(/C(O)=C(\C#N)c1nc2ccccc2[nH]1)c1ccccc1 (configuration not stated) | -2.3 | -26 | 0 | -0.025 | -0.77 | -16
CC(=O)Nc1ccccc1OCC(=O)c1ccc2c(c1)OCO2 | nt | 11 | 25 | 0.87 | -0.057 | 65*
SMILES | D1 allo mod | mHtt clearance | SF-1 act | M1 antag | M1 ag | RORA act
CN(C)c1ccc(NC(=O)CCCc2ccccc2)cc1 | -1.9 | -44 | 40 | 0.46 | -0.17 | 50*
COC(=O)C1=C(C)OC(N)=C(C#N)C1c1c(C)nn(-c2ccccc2)c1Cl (configuration not stated) | -0.35 | nt | -4 | -0.11 | -0.41 | 4
COCCN(CCOC)c1ncnc2c1cnn2-c1ccc(Cl)cc1 | nt | nt | 33 | 0.42 | -0.16 | 55*
COC(=O)c1cccc(C(=O)Nc2ccc(C)cc2)n1 | 0.07 | nt | 50* | 0.86 | 1.1 | 23
COC(=O)C1C(=O)c2c([nH]c(C(=O)OC3CCCC3)c2C)CC1C (configuration not stated) | nt | nt | 56* | 0.45 | -0.29 | 49*
O=C(OCc1nc2ccccc2s1)c1cccc(S(=O)(=O)N2CCOCC2)c1 | nt | -53 | 28 | 0.7 | -0.076 | 45
COC(=O)c1ccc(-c2cc(C(=O)O)c3cc4c(cc3n2)OCCO4)cc1 | -1.3 | nt | 8 | 0.25 | -0.99 | 11

Screening data deposited in PubChem by several laboratories.
